NR2E3 ag-1 – NR2E3 (human) agonism. 320,000 compounds, 0.12% hits. inhibition of corepressor binding, % at 4.78 µM. Q9Y5X4. GST-NR2E3/biotin-RetCOR TR-FRET, 1536-well;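 active = percent inhibition above the cutoff of mean plus 3 SD of all tested compounds, set per screening campaign, cut at about 20% in these data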;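 also: 0% = DMSO wells and 100% = biotin wells as full block of FRET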
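System: GST-tagged NR2E3 plus biotinylated RetCOR corepressor; Buffer or medium: pH 7.5 Tris-based buffer; Probe or stimulus: RetCOR corepressor, biotinylated, 7 nM; Doses: compound at 4.8 µM, single dose; Schedule: 5 h incubation at 4 °C; Technique: time-resolved FRET; Evaluation: percent inhibition of TR-FRET ratio; Replication: one well per compound, singlicate testing.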
NR2F2 inh – NR2F2 (human) inhibition, primary screen; inhibition, % at 8.6 µM; P24468; HEK293T NGFI-A luciferase reporter, luminescence; AID 686940; 370,000 compounds, 0.7% hits;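 active = inhibition above a per-plate cutoff, mean inhibition of test wells between control levels plus 3 SD, cut at about 38% in these data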;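 also: cells cotransfected with COUP-TFII expression vector driving the NGFI-A reporter; 0% = median of COUP-TF2 test wells and 100% = reporter-only cells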
Target sequence (P24468 whole entry, looked up): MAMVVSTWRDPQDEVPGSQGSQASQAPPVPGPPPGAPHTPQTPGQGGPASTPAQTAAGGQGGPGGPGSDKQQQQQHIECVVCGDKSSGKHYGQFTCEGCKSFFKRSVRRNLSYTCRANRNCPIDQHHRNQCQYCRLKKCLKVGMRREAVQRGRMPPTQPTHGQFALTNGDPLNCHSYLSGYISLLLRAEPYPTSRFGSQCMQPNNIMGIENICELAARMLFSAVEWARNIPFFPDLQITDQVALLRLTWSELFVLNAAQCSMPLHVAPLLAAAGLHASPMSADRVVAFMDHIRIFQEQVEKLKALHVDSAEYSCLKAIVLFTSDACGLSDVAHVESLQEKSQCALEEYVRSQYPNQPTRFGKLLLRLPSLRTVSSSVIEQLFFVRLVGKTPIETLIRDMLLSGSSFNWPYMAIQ
NR2E3 ag-2 – activates human NR2E3 receptor; Q9Y5X4; inhibition of corepressor binding, % at 3.98 µM; 360,000 compounds, 0.35% hits; CHO-S Gal4-NCOR/VP16-NR2E3 two-hybrid, luciferase; AID 602229;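 active = inhibition above the mean of all tested compounds plus 3 SD, cut at about 70% in these data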;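 also: 0% = DMSO with NR2E3 transfected cells and 100% = cells lacking NR2E3 construct; higher means lower luciferase signal from less NR2E3 corepressor binding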
GalR3 antag – human GalR3 antagonism | O60755 | HEK293 GalR3-CNG cAMP membrane potential fluorescence; galR3 body fused to GalR1 C-terminus | inhibition, % at 3 µM | 360,000 compounds, 0.44% hits | AID 651719;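 active = inhibition above the screen-wide average plus 3 SD, cut at about 13% in these data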;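 also: forskolin and galanin both at EC90 stimulate the cells; cAMP rise reported by CNG channel membrane potential dye signal; 0% = forskolin plus galanin with DMSO and 100% = forskolin alone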
Target sequence (O60755 1-299 limits assumed): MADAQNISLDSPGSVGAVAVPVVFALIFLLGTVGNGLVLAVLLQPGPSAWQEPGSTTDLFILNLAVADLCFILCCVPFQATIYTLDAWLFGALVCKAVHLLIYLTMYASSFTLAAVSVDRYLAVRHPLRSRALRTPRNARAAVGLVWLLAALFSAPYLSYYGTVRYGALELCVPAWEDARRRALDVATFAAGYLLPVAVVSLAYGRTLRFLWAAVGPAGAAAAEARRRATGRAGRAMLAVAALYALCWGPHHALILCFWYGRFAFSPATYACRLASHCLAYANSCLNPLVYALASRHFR
SMARCA2 activ – SMARCA2 function activation, primary screen; MG213 cells, MMTV-luciferase reporter, dexamethasone, overnight; activation, % at 9.1 µM; 370,000 compounds, 1% hits; AID 652017; in the data active = activation above about 7.8%;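 also: 0% = vehicle wells and 100% = reference activator wells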
NR2E3 ag confirm – NR2E3 agonism confirmed in two-hybrid assay; inhibition, % at 3.98 µM; shares compounds with NR2E3 ag-2; CHO-S mammalian two-hybrid NR2E3-NCOR, luciferase luminescence; 2,300 compounds, 51% hits;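 active = average inhibition above a cutoff equal to the mean inhibition of all tested compounds plus one SD, cut at about 70% in these data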;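 also: 0% = DMSO in NR2E3 cells and 100% = DMSO in cells lacking NR2E3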
VP16 counter – reduces GAL4-VP16 reporter signal in NR2E3 counterscreen; inhibition, % at 3.98 µM; CHO-S GAL4-VP16 luciferase reporter, luminescence; shares compounds with NR2E3 ag-2; 2,300 compounds, 29% hits; AID 624379;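 active = mean inhibition above a cutoff equal to the average over all tested compounds plus one standard deviation, cut at about 70% in these data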;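 also: luciferase from a UAS reporter driven by GAL4-VP16 transactivation; 0% = DMSO with VP16-transfected cells and 100% = DMSO with cells lacking VP16; higher means less reporter light so more repression of VP16 activity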
An asterisk follows results filed as active. The list is not random: actives were taken first. Their share in the collection is about 2.2%.

How did COC(=O)C1CSC(C)(C)C(=O)N1 (centres undefined) do in these assays?
NR2E3 ag-1: 1; NR2F2 inh: -8; NR2E3 ag-2: 15; GalR3 antag: 1; SMARCA2 activ: 3

Results for CCn1c(=O)cc(SCC(=O)NCc2ccc(C)cc2)c2ccccc21 ?
NR2E3 ag-1: -1; NR2F2 inh: 14; NR2E3 ag-2: -47; GalR3 antag: -5; SMARCA2 activ: -3

Results for COc1ccc2c(c1)CNC2CS(=O)(=O)NCC(C)C (centres undefined) ?
NR2F2 inh: 2; SMARCA2 activ: 3

How did CC(=O)NC(c1cccs1)c1cc([N+](=O)[O-])c2cccnc2c1O (centres undefined) do in these assays?
NR2E3 ag-1: 2; NR2F2 inh: -1; NR2E3 ag-2: 81*; GalR3 antag: -5; SMARCA2 activ: -6; NR2E3 ag confirm: 98*; VP16 counter: 54

What do the screens show for `Cc1ccc(Nc2c(-c3ccccn3)nc3ccc(C)cn23)cc1`?
NR2E3 ag-1: -2; NR2F2 inh: 16; NR2E3 ag-2: 56; GalR3 antag: -3; SMARCA2 activ: -4; NR2E3 ag confirm: 97*; VP16 counter: 61

How did CCNC(=S)NNC(=O)CSc1nnc(-c2ccccc2)n1-c1ccc(Cl)cc1 do in these assays?
NR2F2 inh: -34; SMARCA2 activ: -2

How did COc1ccc(NS(=O)(=O)c2ccc3oc(SCc4ccc(F)cc4)nc3c2)cc1 do in these assays?
NR2E3 ag-1: 1; NR2F2 inh: 37; NR2E3 ag-2: 53; GalR3 antag: -3; SMARCA2 activ: -8; NR2E3 ag confirm: 85*; VP16 counter: 69

Results for Cc1[nH]n2c(=O)cc(C(C)(C)C)nc2c1-c1ccccc1 ?
NR2E3 ag-1: 6; NR2F2 inh: 12; NR2E3 ag-2: 51; GalR3 antag: 2; SMARCA2 activ: -4; NR2E3 ag confirm: 100*; VP16 counter: 96*

How did CCOCCOC(=O)c1[nH]c2c(c1C)C(=O)CC(c1cc(OC)c(OC)c(OC)c1)C2 (centres undefined) do in these assays?
NR2E3 ag-1: -6; NR2F2 inh: 36; NR2E3 ag-2: 64; GalR3 antag: -10; SMARCA2 activ: -3; NR2E3 ag confirm: 19; VP16 counter: 28

How did COc1ccc(S(=O)(=O)Nc2ccc3c(c2)n(C)c(=O)n3C)cc1F do in these assays?
NR2E3 ag-1: -1; NR2F2 inh: -9; NR2E3 ag-2: 74*; GalR3 antag: -11; SMARCA2 activ: -2; NR2E3 ag confirm: 11; VP16 counter: 19

How did C[C@H]1[C@H](N)CC[C@@]23CCCN2C(=O)CCC[C@@H]13 do in these assays?
NR2F2 inh: 4

Results for CCOC(=O)c1sc(NC(=O)c2cc(-c3ccc(C)cc3)nc3ccccc23)c(C#N)c1C ?
NR2E3 ag-1: 0; NR2F2 inh: 20; NR2E3 ag-2: 9; GalR3 antag: -1; SMARCA2 activ: -4

How did O=S(c1cc(Cl)cc(Cl)c1O)c1cc(Cl)cc(Cl)c1O do in these assays?
NR2F2 inh: -2; NR2E3 ag-2: 84*; GalR3 antag: -6; SMARCA2 activ: -4; NR2E3 ag confirm: 99*; VP16 counter: 78*

What do the screens show for `Cc1cc(N2CCOc3ccccc32)nc2ccccc12`?
NR2F2 inh: 6

What do the screens show for `CSc1nc(C)cc(SCC(=O)Nc2ccccc2)n1`?
NR2E3 ag-1: -1; NR2F2 inh: 6; NR2E3 ag-2: -1; GalR3 antag: -5; SMARCA2 activ: -2

Results for CC(C)(C)c1ccc(OCC(O)CN2CCc3ccccc3C2)cc1 (centres undefined) ?
NR2E3 ag-1: 3; NR2F2 inh: 15; NR2E3 ag-2: 85*; GalR3 antag: -9; SMARCA2 activ: -1; NR2E3 ag confirm: -3; VP16 counter: 2

How did O=c1c(Sc2ccccc2)c(C(F)(F)F)[nH]n1-c1ccccc1 do in these assays?
NR2E3 ag-1: 3; NR2F2 inh: 3; NR2E3 ag-2: 57; GalR3 antag: -4; SMARCA2 activ: -1; NR2E3 ag confirm: 97*; VP16 counter: 74*

Results for CCCCNC(=O)C1(C(=O)c2ccc(OC)cc2)CC(c2ccccc2C(F)(F)F)=NO1 (centres undefined) ?
NR2F2 inh: 2; SMARCA2 activ: -4

Results for COc1cccc(C(=O)c2sc(NC(C)C)nc2N)c1 ?
NR2E3 ag-1: 2; NR2F2 inh: 29; NR2E3 ag-2: 94*; GalR3 antag: -2; SMARCA2 activ: 3; NR2E3 ag confirm: 94*; VP16 counter: 50

What do the screens show for `COC1=C(OC)C(=O)C(CCCCCCCCCCO)=C(C)C1=O`?
NR2F2 inh: 7; NR2E3 ag-2: 54; GalR3 antag: -4; SMARCA2 activ: -7; NR2E3 ag confirm: 28; VP16 counter: 52

What do the screens show for `Cc1nc(NCc2ccco2)c2c(C)c(C)sc2n1`?
NR2E3 ag-1: 5; NR2F2 inh: -30; NR2E3 ag-2: 97*; GalR3 antag: -8; SMARCA2 activ: -8; NR2E3 ag confirm: 95*; VP16 counter: 68

Results for Cc1ccc(Cc2cnc(N3C(=N)SC(C)C3=O)s2)cc1 (centres undefined) ?
NR2E3 ag-1: -1; NR2F2 inh: -6; NR2E3 ag-2: 102*; GalR3 antag: -5; SMARCA2 activ: -3; NR2E3 ag confirm: 101*; VP16 counter: -3

How did O=C(Nc1ccc2c(c1)OCO2)Nc1ccc2c(c1)OCO2 do in these assays?
NR2E3 ag-1: -1; NR2F2 inh: -31; NR2E3 ag-2: -81; GalR3 antag: 1; SMARCA2 activ: 4

What do the screens show for `COC(=O)[C@]12C[C@H](CC(=O)NCc3cccs3)C(=O)N(Cc3ccco3)C1=C[C@H](C(C)(C)C)O[C@@H]2C`?
NR2F2 inh: -8; SMARCA2 activ: 1

What do the screens show for `CCCCCCCCSC1=CC(=O)C(OC)=C(OC)C1=O`?
NR2F2 inh: 7; NR2E3 ag-2: 59; GalR3 antag: -3; SMARCA2 activ: -2; NR2E3 ag confirm: 93*; VP16 counter: 68

What do the screens show for `Cc1ccc(CSC(Nc2ccc(F)cc2)=C(C#N)C#N)cc1`?
NR2E3 ag-1: 0; NR2F2 inh: 32; NR2E3 ag-2: 99*; GalR3 antag: 11; SMARCA2 activ: -8; NR2E3 ag confirm: 99*; VP16 counter: 90*

Results for Cc1ccc(OCCNS(=O)(=O)c2ccc(N3CCCC3=O)cc2)cc1C ?
NR2E3 ag-1: 6; NR2F2 inh: 22; NR2E3 ag-2: 93*; GalR3 antag: -12; SMARCA2 activ: -5; NR2E3 ag confirm: 98*; VP16 counter: 85*
